Key:
[1] = test system: panel of 11 human tumor cell lines; test: MTT antiproliferative assay, whole panel; format: cell-based; conditions: read-out: GI50 values across the panel
How it was run: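 Leukemia lines grown in RPMI-1640 and adherent carcinoma lines in DMEM, each with 10% FBS plus penicillin/streptomycin. Seeded at 8 × 10³ cells/well and settled 18 h at 37 °C, 5% CO₂. Medium was then replaced with fresh medium holding graded compound concentrations from 10 mM DMSO stocks, in triplicate, for 72 h. Viability by MTT; GI50 is the concentration inhibiting proliferation by 50%.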

HeLa cells [2] = test: Flow cytometric cell cycle analysis, HeLa; format: cell-based, human; conditions: 24 h, different concentrations
How it was run: (§1)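 5 × 10⁵ HeLa (DMEM) or Jurkat (RPMI-1640) cells, both with 10% FBS, were treated with a range of test compound concentrations for 24 h. Cells were then collected and fixed in ice-cold 70% ethanol, lysed in buffer with RNase A and 0.1% Triton X-100, and PI-stained. DNA content was read by flow cytometry and histograms analysed for phase percentages. Mean of two independent experiments.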

Jurkat cells [3] = test: Flow cytometric cell cycle analysis, Jurkat; format: cell-based, human; conditions: 24 h, different concentrations
How it was run: as §1

HeLa cells [4] = test: Annexin-V/PI apoptosis assay, HeLa; format: cell-based, human; conditions: 24 or 48 h
How it was run: (§2)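 Human lines: HeLa grown in DMEM and Jurkat in RPMI-1640, each with 10% FBS, penicillin G and streptomycin. Cells exposed to test compound at several concentrations for 24 or 48 h, harvested and double-stained with annexin-V-FITC and PI. Surface phosphatidylserine read by flow cytometry, giving live, early apoptotic, late apoptotic and necrotic fractions. Mean ± SEM of three independent experiments.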

Jurkat cells [5] = test: Annexin-V/PI apoptosis assay, Jurkat; format: cell-based, human; conditions: 24 or 48 h
How it was run: as §2

HeLa cells [6] = test: Mitochondrial membrane potential; format: cell-based, human; conditions: 24 or 48 h
Jurkat cells [7] = test: Mitochondrial membrane potential; format: cell-based, human; conditions: 24 or 48 h
HeLa cells [8] = test: ROS production; format: cell-based, human; conditions: 24 or 48 h
How it was run: (§3)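 HeLa or Jurkat cells were treated with test compound for 24 or 48 h, then loaded with H₂-DCFDA, which ROS oxidise to fluorescent DCF. Fluorescence was measured by flow cytometry. Mean ± SEM of three independent experiments.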

Jurkat cells [9] = test: ROS production; format: cell-based, human; conditions: 24 or 48 h
How it was run: as §3

[10] = Metabolic stability in human liver microsomes; format: in vitro ADME; conditions: 10 μM
How it was run: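 Pooled mixed-gender human liver microsomes (1.0 mg/mL) in 0.1 M KH₂PO₄, pH 7.4, with 10 μM final compound, with or without 1 mM NADPH; buffer-only controls. Microsomes added after 3-min equilibration at 37 °C. Stopped at 0, 15, 30 or 60 min with ice-cold acetonitrile, then centrifuged. Supernatants analysed by C18 HPLC with fluorescence detection (ex 344/em 493 nm). Percent remaining from peak area versus 0 min; mean ± SD, n = 3–4.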

bovine brain tubulin = bovine brain tubulin (Bos taurus, UniProt P81947+Q6B856); conditions: read-out: tubulin assembly IC50; cited from earlier work
Chain of bovine brain tubulin (Q6B856 whole entry): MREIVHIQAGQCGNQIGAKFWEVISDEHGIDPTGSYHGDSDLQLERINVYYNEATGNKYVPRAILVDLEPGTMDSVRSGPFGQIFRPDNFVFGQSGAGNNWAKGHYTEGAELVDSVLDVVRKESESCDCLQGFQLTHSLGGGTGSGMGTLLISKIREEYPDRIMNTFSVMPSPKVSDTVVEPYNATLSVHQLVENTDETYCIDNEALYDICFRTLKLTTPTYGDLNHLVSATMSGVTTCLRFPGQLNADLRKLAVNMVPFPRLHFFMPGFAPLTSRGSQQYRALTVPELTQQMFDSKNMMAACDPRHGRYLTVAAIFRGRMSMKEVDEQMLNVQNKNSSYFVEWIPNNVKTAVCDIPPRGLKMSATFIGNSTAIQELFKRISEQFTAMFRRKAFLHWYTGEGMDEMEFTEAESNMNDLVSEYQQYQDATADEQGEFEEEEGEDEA
Chain of bovine brain tubulin (P81947 whole entry): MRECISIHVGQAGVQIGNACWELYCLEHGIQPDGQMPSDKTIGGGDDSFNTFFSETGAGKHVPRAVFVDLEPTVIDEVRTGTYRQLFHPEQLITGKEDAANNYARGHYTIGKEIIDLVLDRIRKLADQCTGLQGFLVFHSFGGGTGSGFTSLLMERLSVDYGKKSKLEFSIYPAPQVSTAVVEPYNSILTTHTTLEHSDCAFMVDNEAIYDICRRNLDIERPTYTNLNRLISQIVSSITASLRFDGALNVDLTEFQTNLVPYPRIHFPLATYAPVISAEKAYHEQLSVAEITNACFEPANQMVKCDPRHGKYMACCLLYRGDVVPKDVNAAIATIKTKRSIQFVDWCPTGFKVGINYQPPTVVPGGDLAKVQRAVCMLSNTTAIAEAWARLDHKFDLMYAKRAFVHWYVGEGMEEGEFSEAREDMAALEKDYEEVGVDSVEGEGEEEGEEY

tubulin = conditions: cited from earlier work
A549 cell line = conditions: cited from earlier work

Row | SMILES | GI50 [1] | induction of apoptosis (annexin-V/PI) (HeLa cells [4]) | induction of apoptosis (annexin-V/PI) (Jurkat cells [5]) | cells with low mitochondrial transmembrane potential (JC-1) (HeLa cells [6]) | cells with low mitochondrial transmembrane potential (JC-1) (Jurkat cells [7]) | ROS production (H2-DCFDA) (HeLa cells [8]) | ROS production (H2-DCFDA) (Jurkat cells [9]) | further results
1 | O=C(c1ccccc1)n1ccc2c3c(=O)cc(-c4ccccc4)[nH]c3ccc21 [Compound 4a, 3-Benzoyl-7-phenyl-6H-pyrrolo[3,2-f]quinolin-9-one] | 0.0001 to 0.01 µM | significant time- and concentration-dependent increase of apoptotic cells | significant time- and concentration-dependent increase of apoptotic cells | marked increase in the percentage of cells with low Δϕmt | marked increase in the percentage of cells with low Δϕmt | induced the production of large amounts of ROS | induced the production of large amounts of ROS | effect on cell cycle progression (HeLa cells [2]): significant G2/M arrest in a concentration-dependent manner; effect on cell cycle progression (Jurkat cells [3]): significant G2/M arrest in a concentration-dependent manner; influence of NADPH on compound disappearance ([10]; HLMs 1 mg/mL, with or without 1 mM NADPH): not influenced by the presence of NADPH; compound remaining ([10]; human liver microsomes 1 mg/mL, 60 min, 37 °C): more than 60%
2 | O=c1cc(-c2ccccc2)[nH]c2ccc3c(ccn3CC3CC3)c12 [Compound 10] | – | – | – | – | – | – | – | IC50 (bovine brain tubulin): 0.9 µM; inhibition of colchicine binding (tubulin): 83%; induction of autophagy (A549 cell line): induce autophagy
3 | CS(=O)(=O)n1ccc2c3c(=O)cc(-c4ccccc4)[nH]c3ccc21 [Compound 4b, 3-Methanesulfonyl-7-phenyl-6H-pyrrolo[3,2-f]quinolin-9-one] | – | significant time- and concentration-dependent increase of apoptotic cells | significant time- and concentration-dependent increase of apoptotic cells | marked increase in the percentage of cells with low Δϕmt | marked increase in the percentage of cells with low Δϕmt | induced the production of large amounts of ROS | induced the production of large amounts of ROS | –

Now from value to compound, other results behind:

Row | GI50 [1] | SMILES | induction of apoptosis (annexin-V/PI) (HeLa cells [4]) | induction of apoptosis (annexin-V/PI) (Jurkat cells [5]) | cells with low mitochondrial transmembrane potential (JC-1) (HeLa cells [6]) | cells with low mitochondrial transmembrane potential (JC-1) (Jurkat cells [7]) | ROS production (H2-DCFDA) (HeLa cells [8]) | ROS production (H2-DCFDA) (Jurkat cells [9]) | further results
4 | > 10 µM | CS(=O)(=O)N1CCc2cc3[nH]c(-c4ccccc4)cc(=O)c3cc21 [Compound 8b, 1N-methanesulfonyl-2,3-dihydro-6-phenyl-5H-pyrrolo [2,3-g]quinolin-8-one] | – | – | – | – | – | – | –
5 | 0.25 to 2.65 µM | O=C(c1ccccc1)N1CCc2c1ccc1[nH]c(-c3ccccc3)cc(=O)c21 [Compound 7a, 3-benzoyl-1,2-dihydro-7-phenyl-6H-pyrrolo[3,2-f]quinolin-9-one] | – | – | – | – | – | – | –

Source: article PMC5431288 (European journal of medicinal chemistry, 2016)
